{"source": "paper PMC6422158", "about": "(Clinical cancer research : an official journal of the …, 2018)", "key": {"[1]": {"target": "CYP3A4 (Homo sapiens, UniProt P08684)", "sequence (P08684 whole entry)": "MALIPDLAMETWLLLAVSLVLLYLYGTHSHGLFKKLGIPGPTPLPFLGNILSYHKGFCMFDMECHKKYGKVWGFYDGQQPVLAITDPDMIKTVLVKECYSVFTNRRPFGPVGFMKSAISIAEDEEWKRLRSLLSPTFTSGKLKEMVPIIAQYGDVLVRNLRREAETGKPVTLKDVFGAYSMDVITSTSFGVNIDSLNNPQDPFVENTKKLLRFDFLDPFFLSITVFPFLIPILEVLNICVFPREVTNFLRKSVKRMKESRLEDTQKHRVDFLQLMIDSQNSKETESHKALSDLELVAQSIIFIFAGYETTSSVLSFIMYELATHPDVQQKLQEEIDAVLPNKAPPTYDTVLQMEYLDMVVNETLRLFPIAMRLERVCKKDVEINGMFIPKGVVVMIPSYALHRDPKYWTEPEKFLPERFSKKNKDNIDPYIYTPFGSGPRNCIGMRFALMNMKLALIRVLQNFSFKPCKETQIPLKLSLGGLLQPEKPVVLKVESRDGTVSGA", "test": "In vitro metabolism by CYP3A4", "format": "in vitro ADME", "conditions": "in vitro data"}, "[2]": {"tested_on": "locally advanced/metastatic basal cell carcinoma", "test": "Tumor response per RECIST 1.1, BCC patients", "format": "in vivo, human", "in_short": "(§1)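 Response was assessed by RECIST 1.1 plus investigator assessment. Best response required two CR determinations (or two PR-or-better) before progression. Confirmation used the same radiologic method repeated at least 4 weeks after the initial response. ORR was CR+PR among all patients dosed at least once. Clinical benefit was CR+PR+SD among dosed patients with a measurable lesion.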"}, "[3]": {"tested_on": "human Smo (hSmo) receptor", "conditions": "cited from earlier work"}, "[4]": {"test": "in vitro", "format": "in vitro ADME", "conditions": "human, plasma"}, "[5]": {"tested_on": "advanced cancer", "test": "Tumor response per RECIST 1.1, all patients on therapy", "format": "in vivo, human", "conditions": "84 patients on therapy", "in_short": "as §1"}, "[6]": {"target": "human serum albumin (Homo sapiens, UniProt P02768)", "sequence (P02768 25-609)": "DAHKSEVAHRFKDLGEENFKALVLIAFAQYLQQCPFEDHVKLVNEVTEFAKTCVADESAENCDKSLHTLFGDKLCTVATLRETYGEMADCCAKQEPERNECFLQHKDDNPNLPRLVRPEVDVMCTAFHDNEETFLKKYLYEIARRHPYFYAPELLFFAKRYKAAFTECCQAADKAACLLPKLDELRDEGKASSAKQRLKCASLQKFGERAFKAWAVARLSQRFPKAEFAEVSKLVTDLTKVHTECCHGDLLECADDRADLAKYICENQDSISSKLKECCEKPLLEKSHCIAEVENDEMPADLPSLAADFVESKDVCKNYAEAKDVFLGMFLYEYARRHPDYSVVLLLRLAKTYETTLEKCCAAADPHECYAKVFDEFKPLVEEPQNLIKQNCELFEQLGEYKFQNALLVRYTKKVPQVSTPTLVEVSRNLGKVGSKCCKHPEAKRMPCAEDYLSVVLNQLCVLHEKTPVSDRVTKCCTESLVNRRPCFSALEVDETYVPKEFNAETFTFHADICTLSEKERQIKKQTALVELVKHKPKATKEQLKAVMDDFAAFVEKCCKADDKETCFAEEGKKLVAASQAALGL", "test": "In vitro binding to human serum albumin", "format": "in vitro ADME"}, "[7]": {"test": "Plasma pharmacokinetics of LY2940680 and LSN3185556 in patients", "format": "in vivo, human", "in_short": "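Oral dosing was once daily in the morning, 50–600 mg, on 28-day cycles. About 4 mL blood was drawn into EDTA tubes over a 24-h sampling schedule. Parent and metabolite in plasma were quantified by validated LC/MS. Noncompartmental analysis gave Cmax, tmax, AUC0–24, t1/2, Vd/F and CL/F. Accumulation ratio was from AUC0–24, days 1 vs 15, reported as geometric means with %CV.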"}, "[8]": {"tested_on": "patients with advanced cancer", "test": "Phase I safety and tolerability", "format": "in vivo"}, "[9]": {"tested_on": "Gli1 mRNA", "test": "Gli1 mRNA expression in skin biopsies", "format": "in vivo, human", "conditions": "overall, all doses 50-600 mg QD; interquartile range 80.9%−95.7%", "in_short": "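Normal skin biopsies taken predose, cycle 1 day 15 and cycle 2 day 1 from patients on oral QD dosing (28-day cycles). Post-dose samples were taken 2 h after dosing in escalation, and 24 h after the cycle 2 day 1 dose in confirmation/expansion. GLI1 was measured by RT-PCR, normalised to RPLP0, and % inhibition was derived by 2−ΔΔCT and summarised by dose level.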"}, "[10]": {"tested_on": "advanced BCC", "conditions": "human, in vivo; cited from earlier work"}, "[11]": {"conditions": "at doses above 400 mg; first human dose trial; ref 19−22; cited from earlier work"}, "[12]": {"conditions": "cited from earlier work"}, "[13]": {"conditions": "BCC, prior Hh therapy including vismodegib and sonidegib"}}, "data": [{"compound": "CN(C(=O)c1ccc(F)cc1C(F)(F)F)C1CCN(c2nnc(-c3ccnn3C)c3ccccc23)CC1", "note": "[LY2940680, taladegib]", "values": [{"measurement": "Fraction metabolized by CYP3A4", "setting": "[1]", "value": 100, "unit": "%"}, {"measurement": "Best overall response of CR or PR", "setting": "[2]; 16 BCC patients requiring dose reductions", "value": "9 (56.3%) patients (%)"}, {"measurement": "Best overall response of CR or PR", "setting": "[2]; 47 BCC patients", "value": "22 (46.8%) patients (%)"}, {"measurement": "Best response of progressive disease", "setting": "[2]; 47 BCC patients", "value": 1, "unit": "patient"}, {"measurement": "Best response of SD", "setting": "[2]; 47 BCC patients (twenty-one patients)", "value": 44.7, "unit": "%"}, {"measurement": "Best response of non-CR nonprogressive disease", "setting": "[2]; 47 BCC patients, based on nontarget lesions", "value": 1, "unit": "patient"}, {"measurement": "Responses in Hh treatment-naïve patients", "setting": "[2]; BCC", "value": 68.8, "unit": "%"}, {"measurement": "Responses in Hh treatment-naïve patients (responders/patients)", "setting": "[2]; BCC", "value": "11/16"}, {"measurement": "Estimated median PFS", "setting": "[2]; BCC expansion phase (n = 40), 400 mg QD, 95% CI 7.62−17.54", "value": 12.0, "unit": "months"}, {"measurement": "Estimated response rate", "setting": "[2]; BCC patients (n = 47), 95% CI 32.1%−61.9%", "value": 46.8, "unit": "%"}, {"measurement": "Disease control rate", "setting": "[2]; BCC patients, 95% CI 82.5%−98.7%", "value": 93.6, "unit": "%"}, {"measurement": "Responses in patients previously treated with Hh therapy", "setting": "[2]; [13]", "value": 35.5, "unit": "%"}, {"measurement": "Responses in patients previously treated with Hh therapy (responders/patients)", "setting": "[2]; [13]", "value": "11/31"}, {"measurement": "Duration of sustained response, single patient", "setting": "[2]; Hh-inhibitor treatment–naïve locally advanced BCC, 50 mg QD, PR", "value": 8.3, "unit": "months"}, {"measurement": "Confirmed CR", "setting": "[2]; number of the 16 BCC patients requiring dose reductions", "value": 3}, {"measurement": "Confirmed CR", "setting": "[2]; number of the 47 BCC patients", "value": 5}, {"measurement": "Confirmed PR", "setting": "[2]; number of the 47 BCC patients", "value": 16}, {"measurement": "Unconfirmed PR", "setting": "[2]; number of the 47 BCC patients", "value": 1}, {"measurement": "Binding to hSmo receptor", "setting": "[3]", "value": "competitively inhibits binding of an hSmo agonist"}, {"measurement": "fraction unbound", "setting": "[4]", "value": 0.056}, {"measurement": "Best response of SD", "setting": "[5]", "value": "26 (30.9%) patients (%)"}, {"measurement": "Best response of progressive disease", "setting": "[5]", "value": "24 (28.6%) patients (%)"}, {"measurement": "Confirmed CR", "setting": "[5]", "value": "5 (5.9%) patients (%)"}, {"measurement": "Confirmed PR", "setting": "[5]", "value": "16 (19.0%) patients (%)"}, {"measurement": "Patients with a response", "setting": "[5]", "value": "22 (26.2%) patients (%)"}, {"measurement": "Unconfirmed PR", "setting": "[5]", "value": "1 (1.2%) patients (%)"}, {"measurement": "Concentration dependence of binding to human serum albumin", "setting": "[6]; 1 to 10 μmol/L", "value": "no apparent concentration-dependent binding"}, {"measurement": "Predominant plasma-binding protein", "setting": "[6]; tested with human serum albumin and human α−1-acid glycoprotein", "value": "Human serum albumin"}, {"measurement": "Accumulation ratio based on AUC0–24", "setting": "[7]; LY2940680, between days 1 and 15, QD, range 0.7−4.8, 39% CV", "value": "approximately 2"}, {"measurement": "Steady state attained", "setting": "[7]; QD dosing", "value": "cycle 2, day 1"}, {"measurement": "Dose proportionality of Cmax and AUC0–24", "setting": "[7]; after multiple doses", "value": "did not suggest any large deviation from dose proportionality"}, {"measurement": "Time to reach Cmax", "setting": "[7]; after single- and multiple-dose oral administrations", "value": "approximately 3 hours"}, {"measurement": "PK variability on exposure", "setting": "[7]; human, in vivo", "value": "approximately 70%"}, {"measurement": "Vd/F", "setting": "[7]; human, plasma, po", "value": 235, "unit": "L"}, {"measurement": "CL/F (geometric mean)", "setting": "[7]; oral, 70% CV", "value": 8.2, "unit": "L/h"}, {"measurement": "AE resulting in dose reductions: decreased appetite", "setting": "[8]; human, in vivo", "value": 3}, {"measurement": "AE resulting in dose reductions: dysgeusia", "setting": "[8]; human, in vivo", "value": 3}, {"measurement": "AE resulting in dose reductions: fatigue", "setting": "[8]; human, in vivo", "value": 8}, {"measurement": "AE resulting in dose reductions: muscle spasms", "setting": "[8]; human, in vivo", "value": 8}, {"measurement": "AE resulting in dose reductions: nausea", "setting": "[8]; human, in vivo", "value": 3}, {"measurement": "AE resulting in dose reductions: weight decreased", "setting": "[8]; human, in vivo", "value": 3}, {"measurement": "Patients who discontinued treatment because of AE", "setting": "[8]; human, in vivo", "value": 10}, {"measurement": "Patients with SAEs", "setting": "[8]; human, in vivo", "value": 22, "unit": "patients"}, {"measurement": "Patients with at least 1 dose reduction", "setting": "[8]; human, in vivo", "value": 16, "unit": "patients"}, {"measurement": "Patients with DLTs", "setting": "[8]; human, in vivo, 1 cycle", "value": 4, "unit": "patients"}, {"measurement": "DLT observed", "setting": "[8]; human, in vivo, 22 day", "value": "grade 3 hyponatremia"}, {"measurement": "Maximum tolerable dose (MTD)", "setting": "[8]; oral QD, 3+3 dose escalation 50 to 600 mg", "value": 400, "unit": "mg"}, {"measurement": "Gli1 inhibition in normal skin (median)", "setting": "[9]", "value": 92.3, "unit": "%"}]}, {"compound": "Cc1c(C(=O)Nc2ccc(N3C[C@@H](C)O[C@@H](C)C3)nc2)cccc1-c1ccc(OC(F)(F)F)cc1", "note": "[sonidegib]", "values": [{"measurement": "Efficacy in advanced BCC patients previously treated with vismodegib", "setting": "[10]", "value": "not efficacious"}, {"measurement": "PK linearity", "setting": "[11]", "value": "nonlinear PK"}, {"measurement": "Bound to plasma protein", "setting": "[12]", "value": "over 99%"}]}]}
